Compounds with a hit are over-represented: about 2.1% of the library has one in this group of screens.
CCR6 antagonist: CCR6 receptor antagonists, primary screen, cell-based, CHO-K1, luminescence, beta-arrestin, uHTS. C-C chemokine receptor type 6 (Homo sapiens), P51684. CHO-K1 CCR6 PathHunter beta-arrestin, CCL20-stimulated. inhibition, % at 20 µM. 340,000 compounds, 0.49% hits. AID 493098, 2011;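 active = compounds whose inhibition of the agonist-driven luminescence signal at 20 µM reaches about 50%, limit read from the data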;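 note: cells stimulated with CCL20 at 14 nM final; plate controls were DMSO with CCL20 for no effect and DMSO without agonist for full effect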
CXCR6 inh: CXCR6 receptor inhibitors, primary screen, cell-based, beta-arrestin, luminescence, CHO-K1 PathHunter, 1536-well | C-X-C chemokine receptor type 6 (Homo sapiens), O00574 | inhibition, % at 20 µM | 360,000 compounds, 0.36% hits | AID 602244, 2012; in the data active = inhibition above about 34%, passing the limit was not always enough;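 note: antagonist mode with CXCL16 agonist at 10 nM final; 0% = 10 nM CXCL16 with DMSO and 100% = unstimulated wells without agonist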
Target sequence (O00574 whole entry, looked up): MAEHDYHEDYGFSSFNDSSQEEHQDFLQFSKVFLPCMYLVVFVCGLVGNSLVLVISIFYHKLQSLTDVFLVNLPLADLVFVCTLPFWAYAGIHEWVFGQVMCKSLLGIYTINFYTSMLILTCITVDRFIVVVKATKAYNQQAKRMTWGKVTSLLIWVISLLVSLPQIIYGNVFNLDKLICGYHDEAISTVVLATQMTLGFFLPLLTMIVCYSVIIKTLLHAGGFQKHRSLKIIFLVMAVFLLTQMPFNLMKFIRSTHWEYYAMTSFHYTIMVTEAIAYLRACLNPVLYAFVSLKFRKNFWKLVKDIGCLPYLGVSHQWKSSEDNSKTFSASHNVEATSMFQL
HTR2A ag: mouse Htr2a agonists via beta-arrestin recruitment, primary screen, cell-based, luminescence; 5-hydroxytryptamine receptor 2A (Mus musculus), P35363; CHO-K1 mHTR2A beta-arrestin complementation; percent of 30 µM serotonin response; activation, % at 7.6 µM; 360,000 compounds, 0.66% hits; AID 624169, 2012;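 active = activation above a run cutoff, the mean activation of all tested compounds plus 3 SD, cut at about 14% in these data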;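 note: 0% = plate median of compound wells and 100% = 30 µM serotonin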
APJ antagonist: antagonists of human apelin receptor APJ, primary screen, CHO-K1 cells, beta-arrestin complementation, luminescence; AID 2521, 2010; inhibition, % at 20 µM; 330,000 compounds, 0.32% hits; P35414;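 active = inhibition above about 40% at 20 µM, limit read from the data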;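 note: cells challenged with 10 nM apelin-13 agonist together with compound; plate controls were apelin-13 plus DMSO wells for no effect and DMSO wells lacking apelin-13 for full effect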
APJ agonist: agonists of human apelin receptor APJ, primary screen, CHO-K1 cells, PathHunter beta-arrestin, luminescence. activation, % at 20 µM. 0% DMSO wells, 100% apelin. 330,000 compounds, 0.11% hits. P35414;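 active = activation more than six SD over the plate average, tested at 20 µM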;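 note: 0% = DMSO alone and 100% = apelin-13 at 10 nM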
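Assay system – PathHunter CHO-K1 APJ (AGTRL-1) beta-arrestin reporter cells · Compound – one dose, 20 µM compound, 1% DMSO · Timing – compound 90 min 25 °C, reagent 1 h · Measured by – luminescence from split beta-galactosidase complementation, Galacton Star/Emerald II substrate · Measure – beta-arrestin recruitment to APJ as agonist activity, luminescent signal · Benchmarks – DMSO vs Apelin-13 10 nM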
EBI2 block: EBI2 receptor antagonists, beta-arrestin recruitment, primary screen, cell-based, luminescence, 7a,25-OHC stimulation, uHTS | inhibition, % at 5 µM | 7a,25-OHC stimulated | AID 651636, 2012 | 360,000 compounds, 0.81% hits; in the data active = inhibition above about 38%;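 note: enzyme fragment complementation signal reports receptor beta-arrestin coupling in cells; 0% = agonist plus DMSO wells and 100% = wells without agonist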
Target sequence (P32249 whole entry, looked up, the tested form may be a part): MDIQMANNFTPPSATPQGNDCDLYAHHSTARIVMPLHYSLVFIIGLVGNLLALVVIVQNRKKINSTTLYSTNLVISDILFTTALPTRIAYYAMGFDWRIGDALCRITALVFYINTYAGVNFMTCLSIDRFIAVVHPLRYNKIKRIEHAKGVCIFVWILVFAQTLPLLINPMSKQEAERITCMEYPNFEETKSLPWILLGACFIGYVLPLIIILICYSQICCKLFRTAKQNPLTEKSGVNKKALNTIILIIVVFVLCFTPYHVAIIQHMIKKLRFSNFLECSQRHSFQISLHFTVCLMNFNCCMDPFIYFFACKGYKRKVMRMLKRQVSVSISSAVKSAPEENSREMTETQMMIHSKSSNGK
MOR ag counter: OPRM1 agonists via beta-arrestin recruitment, confirmation, counter-screen for mouse HTR2A agonist project, cell-based, luminescence, single concentration. activation, % at 9.3 µM. AID 624380, 2012. 2,300 compounds, 5.3% hits. shares compounds with HTR2A ag. U2OS OPRM1 beta-arrestin PathHunter; DMSO 0%, DAMGO 9.3 µM 100%;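 active = mean activation above the mean of DMSO-only wells plus 3 SD, cut at about 0.5% in these data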
HTR2A ag conf: mouse HTR2A agonists, beta-arrestin recruitment, confirmation, cell-based, luminescence, CHO-K1 PathHunter, triplicate. shares compounds with HTR2A ag. DMSO 0%, 30 µM serotonin 100%. activation, % at 7.6 µM. 2,300 compounds, 19% hits. AID 624381, 2012;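 active = mean activation across triplicates above the hit threshold derived in the original primary screen, cut at about 15% in these data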
Numbers without * were called inactive; x = not tested or not shown.

SMILES | CCR6 antagonist | CXCR6 inh | HTR2A ag | APJ antagonist | APJ agonist | EBI2 block | MOR ag counter | HTR2A ag conf
Cc1ccccc1C(=O)N1CCC(C(=O)N2CCN(c3ncccn3)CC2)CC1 | -5 | 1 | 2 | -7 | -4 | -2 | x | x
COc1ccc([C@H]2CC(=O)C=C(c3cccc(OC(F)(F)F)c3)C2)cc1 | 11 | 7 | 1 | -6 | -1 | 7 | x | x
COc1ccccc1NC(=O)CN1CCN(c2ccccn2)CC1 | -7 | -5 | 16* | 16 | 2 | -1 | 0 | 37*
Cc1ccc(C)c2[nH]c(=O)c(CCNC(=O)c3ccco3)cc12 | 10 | -4 | 19* | 10 | -9 | -1 | 0 | 2
CCN(CC)C(=O)C(=O)Nc1ccc(OC)c(Cl)c1 | 1 | -2 | 0 | 2 | -3 | -7 | x | x
CC(C)=CC(=O)N1CC[C@@H](N2CCN(c3ccccc3F)CC2)[C@H](O)C1 | 10 | -4 | 17* | -9 | -3 | 6 | 0 | 43*
Cc1csc(NC(=O)c2ccncc2)n1 | -5 | -9 | -1 | -14 | -2 | 12 | x | x
CCCCOc1ccc(S(=O)(=O)NC(=O)C2(C)CCN2C(=O)c2cccc(F)c2)cc1 (stereo unspecified) | x | -8 | 2 | x | x | -4 | x | x
NCCc1ccc(O)c(O)c1 | 0 | -5 | 42* | 12 | -1 | -6 | 0 | 140*
Oc1ccc(C2CNCc3sccc32)cc1O (stereo unspecified) | -5 | -6 | 48* | 25 | -2 | -4 | 0 | 151*
CC(=O)c1cccc(CN2CCCC(N3CCN(c4ccccc4F)CC3)C2)c1 (stereo unspecified) | 17 | 7 | 13 | -15 | -4 | 5 | x | x
CCOc1ccc(C(=O)NC(=S)N(Cc2ccccc2)Cc2ccccc2)cc1 | 28 | 33 | -13 | x | x | 7 | x | x
Cc1cnc(C(=O)NC(C)CCc2ccccc2)cn1 (stereo unspecified) | 5 | -1 | -3 | 4 | -3 | 13 | x | x
COC(=O)c1cc(=O)nc(NN=Cc2ccc(OC)cc2)s1 | x | 9 | 17* | x | x | 9 | 0 | 0
O=[N+]([O-])c1cc(S(=O)(=O)NCCN2CCOCC2)ccc1Cl | -4 | -7 | -3 | -4 | 1 | -15 | x | x
CCC1C(=O)Nc2ccccc2N1C(=O)COc1ccccc1 (stereo unspecified) | 3 | 9 | 2 | 9 | -4 | -7 | x | x
CC(C)C(=O)Nc1cccc(-c2nc3ncccc3o2)c1 | -2 | 1 | 26* | 17 | -1 | -5 | -1 | 3
Cc1ccc2c(CN3CCN(c4ccc(Cl)c(Cl)c4)CC3)cc(=O)oc2c1 | x | -6 | 18* | x | x | 5 | 0 | -4
O=C(Cc1ccc(NC(=O)C2CCCN(C(=O)C3CCCC3)C2)cc1)Nc1cccc(C(=O)N2CCCC2)c1 (stereo unspecified) | -2 | -4 | 9 | x | x | -5 | x | x
O=C(Nc1ccc(Cl)cc1)Nn1cnnc1 | 12 | 10 | -1 | -1 | 0 | -4 | x | x
COc1ccc([C@H]2CC(=O)C=C(c3cccc(OC)c3OC)C2)cc1OC | -2 | -10 | 1 | 8 | 0 | 3 | x | x
COc1ccc(NC(=O)N(C)C[C@H]2Oc3ccc(NC(=O)Nc4c(C)noc4C)cc3C(=O)N([C@H](C)CO)C[C@@H]2C)cc1 | -4 | 9 | -1 | 7 | -4 | -13 | x | x
COc1ccc(-c2[nH]n(-c3ccc([N+](=O)[O-])cc3)c(=O)c2C=NCc2ccc(F)cc2)cc1 | 8 | -4 | 2 | -18 | -3 | 14 | x | x
CCOC(=O)N1CCC(N2C(=O)c3ccccc3C2Nc2ccccc2C)CC1 (stereo unspecified) | 0 | 11 | -4 | 6 | -6 | 2 | x | x
CCCn1nc(C(=O)Nc2nc(-c3ccccn3)cs2)c2ccccc2c1=O | 32 | 25 | 23* | -1 | -4 | -30 | 0 | -5
SMILES | CCR6 antagonist | CXCR6 inh | HTR2A ag | APJ antagonist | APJ agonist | EBI2 block | MOR ag counter | HTR2A ag conf
Cn1c(NC(=O)C[n+]2cc(-c3ccc(F)cc3)n3c2CCC3)cc(=O)n(C)c1=O | 6 | 5 | 15* | 12 | 2 | 17 | -1 | -3
COc1ccc(N2C(=O)CSC2c2cccc(OC)c2OC)cc1 (stereo unspecified) | 2 | 2 | 19* | x | x | -1 | -1 | -2
CCCCNc1c(-c2ccc(OC)c(Sc3ccc(OC)cc3)c2)nc2cnccn12 | -2 | -10 | 7 | -3 | 0 | 6 | x | x
COc1cc(/C=C2\SC(=O)N(CCNC(=O)c3c(C)noc3C)C2=O)cc(OC)c1OC | 5 | -1 | 21* | 10 | 0 | 6 | 0 | -2
Cc1ccc(NC(=O)COC(=O)CN2C(=O)NC(C)(C)C2=O)cc1S(=O)(=O)N1CCOCC1 | -2 | -3 | 24* | 6 | -1 | 2 | 0 | -4
Cn1c(=O)[nH]c(=O)c2c1nc(N1CCCC1)n2CCO | -4 | 1 | 22* | 10 | -3 | 4 | 0 | -1
Cc1ccc(Cn2c(SCC(=O)N3CC(=O)Nc4ccccc43)nc3ccccc3c2=O)cc1 | -4 | 8 | -1 | -6 | 1 | 13 | x | x
Cc1cc(C)cc(OCC(O)CN2CCN(C(=O)c3ccco3)CC2)c1 (stereo unspecified) | 13 | 7 | 4 | -10 | -3 | 10 | x | x
Cc1csc2c(N3CCN(C(=S)Nc4ccc(F)cc4F)CC3)ncnc12 | 5 | -10 | 34* | -10 | 7 | -21 | -1 | 5
N#C/C(=C\c1ccncc1)c1nc2c(s1)CCCC2 | 7 | 2 | 1 | 5 | 4 | 0 | x | x
CCSCc1nnc(SCC(=O)Nc2ccc(F)cc2)n1CC | 2 | 5 | 2 | 5 | -1 | -1 | x | x
COc1ccc(C2CC(c3ccc4ccccc4c3)=NN2C(=O)COC(=O)C2CCC(=O)N2)cc1 (stereo unspecified) | 14 | 2 | 15* | 6 | -4 | 22 | 0 | -1
COc1ccc(NC2CCCN(C(=O)Cn3ccc(C)n3)C2)cc1OC (stereo unspecified) | 3 | 0 | 15* | -18 | 6 | -6 | 0 | 0

Screening data: PubChem, several laboratories
